Assay outcomes from PubChem BioAssay.
A selection: hits, their analogues and other compounds. The true share with any hit is near 4.1%.
UPR CHOP act – apoptotic UPR (CHOP) activation; CHO-CHOP luciferase reporter, luminescence; percent of tunicamycin response over DMSO baseline; activation, % at 10 µM; hit rate 0.34% among 330,000;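 active = at 10 µM dose, activation of 40% or more, normalized to positive control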;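 also: 100% = tunicamycin at 10 µg/mL and 0% = DMSO alone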
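Test system: CHO-CHOP cells, stable luciferase reporter of PERK-eIF2a-CHOP signalling | Quantity: 500 CHO-CHOP cells per well | Buffer or medium: F12 plus 10% serum | Compound dosing: 10 µM single point, 0.5% DMSO | Schedule: 6 h compound treatment, 37 °C | Signal: Luciferase luminescence | Control set: Tunicamycin high control, DMSO low control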
XBP1 UPR activ – activators of adaptive arm of unfolded protein response (XBP1). CHO-XBP1 luciferase reporter, IRE1-XBP1 UPR activation, luminescence; percent of tunicamycin response, DMSO as zero. activation, % at 20 µM. hit rate 0.33% among 330,000;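 active = versus positive control, 20 µM dose yields 30% or more activation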;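 also: 100% = tunicamycin at 10 µg/mL and 0% = DMSO only wells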
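Material: CHO cell line with stable XBP1 luciferase reporter; schedule: 16-18 h cell attachment at 37 °C, then 6 h compound exposure; signal: glow luminescence from Steady-Glo reagent; medium: serum-containing F12 medium, 10% FBS; benchmarks: tunicamycin 10 µg/mL and vehicle-only wells; read-out: percent activation relative to tunicamycin reference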
Apaf1 inhib – blocks human Apaf-1 apoptosome activity. O14727. inhibition, % at 20 µM. hit rate 0.71% among 330,000. reconstituted apoptosome caspase-3 activity, DEVD-Rh110 fluorescence; active = inhibition of at least 40% at 20 µM;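 also: plate controls were DMSO wells for no effect and DEVD-CHO caspase inhibitor wells for full effect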
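detection = Rh110 fluorescence intensity | test system = biochemical Apaf-1 apoptosome reconstitution | also added = cytochrome c and DEVD-Rh110 substrate | schedule = 30 min plus 50 min, RT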
UBC13 inh – blocks human UBC13 polyubiquitin chain formation; P61088; TR-FRET; inhibition, % at 20 µM; hit rate 0.47% among 330,000; in the data active = inhibition above about 45%, passing the limit was not always enough; inconclusive = no clear call, values can overlap the other calls
Mdm2-MdmX inh – disrupts the human Mdm2-MdmX interaction | O15151+Q00987 | hit rate 3% among 330,000 | inhibition, % at 8 µM | SaOS-2 split-luciferase Mdm2/MdmX complementation, luminescence;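 active = inhibition of at least 50% at 8 µM in the primary screen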
XBP1 UPR conf – confirmation of adaptive unfolded protein response (XBP1) activators | hit rate 63% among 1,000 | shares compounds with XBP1 UPR activ | activation, % at 20 µM | CHO-XBP1 IRE1-XBP1 luciferase reporter, luminescence | AID 485299;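 active = reporter signal at least 30% of the positive control's activation in two or more of four replicate wells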;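 also: plate controls were DMSO negative control for no effect and tunicamycin 10 µg/mL positive control for full effect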
Casp3 UBC13 ctr – caspase-3 inhibition (UBC13 counter-screen); shares compounds with UBC13 inh; Recombinant caspase-3, Caspase-Glo 3/7 luminescence, 60 min; inhibition, % at 20 µM; hit rate 4% among 1,400;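 active = mean inhibition across replicates above about 26%, limit read from the data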;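 also: plate controls were DMSO with caspase-3 for no effect and DMSO wells lacking enzyme for full effect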
UBC13 conf – human UBC13 polyubiquitin inhibition, confirmed; shares compounds with UBC13 inh; UBC13 polyubiquitination, TR-FRET, biochemical; inhibition, % at 10 µM; hit rate 68% among 1,400; in the data active = inhibition above about 45%; inconclusive = no clear call, values can overlap the other calls
Mdm2-MdmX conf – human Mdm2/MdmX binding inhibition, confirmed; shares compounds with Mdm2-MdmX inh; luminescent assay; inhibition, % at 8 µM; hit rate 55% among 10,000; in the data active = inhibition above about 40%
Apaf-1 inh conf2 – Apaf-1 inhibition, single-dose confirmed; shares compounds with Apaf1 inhib; reconstituted apoptosome, caspase-3 DEVD-Rh110 fluorescence; inhibition, % at 20 µM; hit rate 25% among 1,800; AID 504614;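 active = mean inhibition of at least 40% at 20 µM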;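 also: plate controls were DMSO wells for no effect and DEVD-CHO caspase inhibitor control wells for full effect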
Rh110 quench – Rh110 signal interference in Apaf-1 inhibitor counter-screen. Rh110 fluorescence interference, quenched caspase reaction. activation (fluorescence interference), % at 20 µM. 1,800 tested, under 10 active. shares compounds with Apaf1 inhib;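 active = signal rise of 40% or more at 20 µM, treated as a fluorescence artifact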
* marks the source's active call; other numbers are inactive results; ? = inconclusive; / = not tested or not shown.

SMILES	UPR CHOP act	XBP1 UPR activ	Apaf1 inhib	UBC13 inh	Mdm2-MdmX inh	Casp3 UBC13 ctr	UBC13 conf	others
Cc1ccc2oc(-c3cccc(NC(=O)c4ccc(Br)o4)c3C)nc2c1	1.5	0.9	8.6	-5.5	-18.8	/	/
Cc1c(Br)c(C(=O)NNC(=O)c2ccc(C(C)(C)C)cc2)nn1C	0.5	2.2	-23.9	56.2*	9.8	0.2	57.3*
CCOC(=O)C1=CN(CC)S(=O)(=O)NC1c1cccc(OC)c1 (stereo unspecified)	2.8	4.6	11.8	/	17.4	/	/
O=C(Cn1nc(CNc2ccc(Br)cc2)[n+]2c1CCCCC2)c1ccc([N+](=O)[O-])cc1	-1.2	-5.4	25.3	51.6*	34.6	0.2	45.8*
Cc1ccc(S(=O)(=O)C2(C(=O)N3CCN(c4cc(C)ccc4C)CC3)CC2)cc1	-0.1	-2.8	-1.8	-5.9	11.8	/	/
COc1ccc(C)cc1Nc1n[n+](-c2ccccc2)c(-c2ccc(OC)c(OC)c2OC)s1	4.3	-0.4	17.5	47.9*	39.4	-4.1	30.5
CC(=O)n1cc([C@H]2C=C(C(=O)Nc3ccccc3)O[C@@H](OCCCCO)C2)c2ccccc21	3.5	0.8	12.5	69.4*	11.0	2.4	44.8
COC(=O)[C@@]1(Cc2ccc(OC)cc2)[C@H]2c3cc(C(=O)N4CCCC4)n(CCSCCO)c3C[C@H]2CN1C(=O)c1ccccc1	-0.2	5.9	4.5	-1.2	-9.8	/	/
CCCC(C(=O)NC(C)(C)C)N(Cc1ccccc1Cl)C(=O)c1snc(C(N)=O)c1N (stereo unspecified)	-0.8	-8.5	12.9	48.7*	13.9	-2.2	60.7*
CC[C@@H](C)[C@@H]1CN([C@@H](C)CN2CCC[C@H]2CN2C(N)=NC[C@@H]2Cc2ccccc2)C(=N)N1CCCC1CCCC1	-0.5	-2.0	61.6*	70.9*	-13.9	-2.4	72.6*	Apaf-1 inh conf2=2.2;Rh110 quench=-1.6
O=C(C[C@@H]1C/C=C\CC[C@H](Cc2ccc(F)cc2)C(=O)OC[C@@H](Cc2ccccc2)NC1=O)NCCO	1.3	-2.5	1.9	15.9	-8.8	/	/
CC[C@@H](C)[C@@H]1CN([C@@H](CN2CCC[C@H]2CN2C(N)=NC[C@H]2C(C)C)C(C)C)C(=N)N1CCc1ccc(Cl)c(Cl)c1	0.2	0.7	51.0*	75.0*	4.6	-2.4	61.3*	Apaf-1 inh conf2=15.8;Rh110 quench=6.0
CCc1ccc(C(=O)Nn2c(C)nc3ccccc3c2=O)cc1	-1.7	0.2	1.0	60.3*	-16.5	-2.4	63.6*
CN(CC(=O)Nc1ccc(F)cc1)C(=O)CCc1nc2ccccc2c(=O)[nH]1	-0.9	-2.3	4.2	1.4	13.5	/	/
COc1ccc(/C=N/Nc2cc(C)nc3ccc(Br)cc23)cc1	20.0	32.1*	55.5*	60.8*	97.5*	3.6	84.6*	XBP1 UPR conf=36.3*;Mdm2-MdmX conf=24.6;Apaf-1 inh conf2=23.9;Rh110 quench=-1.0
C=C1CCC[C@]2(C)C[C@H]3OC(=O)C(CN4CC(C)OC(C)C4)[C@H]3C[C@@H]12 (stereo partly specified)	1.8	-3.7	5.1	-0.4	35.0	/	/
CC(=O)/C(C#N)=C1\NC(=O)C(Cc2ccccc2)S1 (stereo unspecified)	1.3	-0.6	5.4	-5.3	46.4	/	/
COc1ccc(NC(=O)/C=C/c2c(Cl)nc3ccccn23)cc1	1.6	8.8	17.3	-41.2	-17.7	/	/
COc1cccc(CC(=O)N2CCC(n3nccc3NC(=O)C3CCOC3)CC2)c1 (stereo unspecified)	2.8	-4.5	8.4	-0.7	19.8	/	/
CCOc1ccccc1N(CC(=O)NC1CCCC1)C(=O)CNC(=O)c1cccs1	1.3	-2.5	-4.4	3.2	8.7	/	/
NC1=NC[C@H](Cc2ccc(O)cc2)N1CCc1cccc2ccccc12	-1.2	0.3	23.1	61.2*	-12.1	-1.5	50.1*
COc1ccccc1NC(=O)COC(=O)C12CC3CC(CC(Br)(C3)C1)C2	0.1	4.1	11.6	49.5*	9.3	-2.9	43.7
CCCCCCCCCCCCC/C=C/[C@@H](O)[C@@H](N)CO	9.1	1.8	79.2*	107.8*	7.1	-3.3	114.2*	Apaf-1 inh conf2=37.2;Rh110 quench=18.2
Cc1nc(N)sc1C(=O)N/N=C/c1cccnc1	-1.2	-2.5	0.9	92.2*	6.1	24.2	107.8*
Cc1ccc(NC(=O)c2cc(S(=O)(=O)NCCC3=CCCCC3)ccc2F)cc1F	1.7	-3.6	5.6	-1.1	13.9	/	/
SMILES	UPR CHOP act	XBP1 UPR activ	Apaf1 inhib	UBC13 inh	Mdm2-MdmX inh	Casp3 UBC13 ctr	UBC13 conf	others
FC(F)(F)c1cc(CCN2CCNC[C@@H]2Cc2ccccc2)cc(C(F)(F)F)c1	1.7	36.7*	56.7*	64.4*	50.7*	0.4	50.9*	XBP1 UPR conf=17.8;Mdm2-MdmX conf=19.8;Apaf-1 inh conf2=20.7;Rh110 quench=8.3
COc1ccccc1C(=O)Nc1c2c(nn1-c1cccc(C)c1C)CS(=O)(=O)C2	0.3	4.8	-12.8	46.4*	19.6	-2.3	40.9
C[C@H]1CN([C@@H](C)CO)C(=O)Cc2cc(NC(=O)CCC(F)(F)F)ccc2O[C@H]1CN(C)Cc1ccc(-c2ccccc2)cc1	2.9	-1.4	40.8*	9.4	55.3*	/	/	Mdm2-MdmX conf=24.1;Apaf-1 inh conf2=22.6;Rh110 quench=-6.4
O=C(c1ccc(OCCN2CCCCC2)cc1)c1c(-c2ccc(O)cc2)sc2cc(O)ccc12	1.1	-3.3	46.9*	91.5*	65.2*	3.9	101.6*	Mdm2-MdmX conf=30.9;Apaf-1 inh conf2=7.9;Rh110 quench=-4.7
CCOC(=O)c1cc(-c2ccc(OC)cc2)nc2c1c(C)nn2CCC#N	-3.0	3.4	18.5	52.7*	8.2	0.4	?
CC(C)(C)C1CCc2c(sc(NC(=O)c3cccs3)c2C(=O)N2CCCCC2)C1 (stereo unspecified)	-4.0	-8.5	12.7	-7.1	-16.8	/	/
CC[C@@H](C)[C@@H]1CN([C@@H](C)CN2CCC[C@H]2CN2C(N)=NC[C@@H]2Cc2ccccc2)C(=N)N1CCc1ccc(Cl)c(Cl)c1	2.7	-1.3	70.7*	76.5*	4.0	1.6	69.8*	Apaf-1 inh conf2=5.8;Rh110 quench=6.2
O=C(O)C[C@H]1c2cc(C(F)(F)F)ccc2S(=O)(=O)N1C1CCCCC1	-2.0	0.5	1.2	-13.9	9.1	/	/
CCn1c(SCC(=O)N2CCOCC2)nnc1C(C)NC(=O)c1ccccc1 (stereo unspecified)	-0.6	-1.9	14.8	-2.9	1.2	/	/
